The source made the active and inactive calls. No cut-off for these calls is given here.
Tests used:
[1] = system: Rattus norvegicus; assay: (§1) Cardioprotective activity against ischemia/reperfusion-induced myocardial injury and standard diet fed Wistar rat model assessed as infarct size at 20 mg/kg/day, ip administered for 4 weeks followed by excised heart exposed to global ischemia for 30 mins and reperfusion for 120 mins and measured at the end of reperfusion by nitroblue tetrazolium staining based analysis (Rvb ~ 62+/-2%); type: functional; settings: 672 h
In short: (§2)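 Hearts from HFD or SD rats (20 mg/kg/day i.p., last 28 days) Langendorff-perfused (KH buffer, 37 °C, 12 ml/min). After 40 min stabilization they underwent 30 min global ischemia and 120 min reperfusion. The LV was stained; unstained necrotic and stained viable tissue separated and weighed. Infarct size expressed as % of LV mass. n=6–7.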

[2] = Drug metabolism in human serum assessed as half time for compound hydrolysis to 2-(5-(2-Chlorobenzyl)-2-oxo-1,3,4-oxadiazol-3(2H)-yl)acetic acid at 100 uM by RP-HPLC analysis; type: ADME, cell-free
In short: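 Compound at 100 μM final (from 10 mM DMSO stock) in human male AB serum held at 37 °C. Aliquots at intervals deproteinized with CH3CN/0.1% TFA, centrifuged, filtered and analysed by RP-HPLC against calibration standards. Pseudo-first-order t1/2 from exponential decay fit; three experiments.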

[3] = system: Rattus norvegicus; assay: Cardioprotective activity against high fat diet fed-induced metaflammation Wistar rat model assessed as reduction in myocardial damage by measuring reduction in plasma BNP level at 20 mg/kg/day, ip administered for 4 weeks by ELISA; type: functional, organism-based
In short: (§3)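 Male Wistar rats on HFD or SD for 12 weeks received 20 mg/kg/day i.p. (saline, 2% DMSO, 5% Cremophor-EL) or vehicle for the last 28 days. Circulating IL-1β, TNF-α, BNP and Gal-3 quantified by ELISA in blood collected after sacrifice. n=6–7 per group.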

[4] = system: Rattus norvegicus; assay: Antiinflammatory activity against high fat diet fed-induced metaflammation Wistar rat model assessed as reduction in HFD-induced anthropometric alterations by measuring reduction in abdominal fat deposition at 20 mg/kg/day, ip administered for 4 weeks; type: functional, organism-based
In short: (§4)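 Male Wistar rats on high-fat diet (60% kcal fat) or standard diet for 12 weeks; 20 mg/kg/day i.p. or vehicle (saline, 2% DMSO, 5% Cremophor-EL) over the last 28 days. Body weight recorded weekly. After sacrifice, abdominal, epididymal, retroperitoneal and perirenal fat, liver and heart excised and weighed. Cardiac somatic index = heart weight/body weight ×100. n=6–7 per group.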

[5] = target: NACHT, LRR and PYD domains-containing protein 3 (Homo sapiens, UniProt Q96P20); assay: Inhibition of NLRP3 inflammasome activation in PMA-differentiated human THP-1 cells assessed as inhibition of LPS/ATP-induced IL-1 beta release pretreated for 4 hrs with LPS followed by incubation with compound for 1 hr and later treated with ATP for 1.5 hrs by ELISA; type: cell-based
NACHT, LRR and PYD domains-containing protein 3, sequence (Q96P20 whole entry, the tested form may be a part): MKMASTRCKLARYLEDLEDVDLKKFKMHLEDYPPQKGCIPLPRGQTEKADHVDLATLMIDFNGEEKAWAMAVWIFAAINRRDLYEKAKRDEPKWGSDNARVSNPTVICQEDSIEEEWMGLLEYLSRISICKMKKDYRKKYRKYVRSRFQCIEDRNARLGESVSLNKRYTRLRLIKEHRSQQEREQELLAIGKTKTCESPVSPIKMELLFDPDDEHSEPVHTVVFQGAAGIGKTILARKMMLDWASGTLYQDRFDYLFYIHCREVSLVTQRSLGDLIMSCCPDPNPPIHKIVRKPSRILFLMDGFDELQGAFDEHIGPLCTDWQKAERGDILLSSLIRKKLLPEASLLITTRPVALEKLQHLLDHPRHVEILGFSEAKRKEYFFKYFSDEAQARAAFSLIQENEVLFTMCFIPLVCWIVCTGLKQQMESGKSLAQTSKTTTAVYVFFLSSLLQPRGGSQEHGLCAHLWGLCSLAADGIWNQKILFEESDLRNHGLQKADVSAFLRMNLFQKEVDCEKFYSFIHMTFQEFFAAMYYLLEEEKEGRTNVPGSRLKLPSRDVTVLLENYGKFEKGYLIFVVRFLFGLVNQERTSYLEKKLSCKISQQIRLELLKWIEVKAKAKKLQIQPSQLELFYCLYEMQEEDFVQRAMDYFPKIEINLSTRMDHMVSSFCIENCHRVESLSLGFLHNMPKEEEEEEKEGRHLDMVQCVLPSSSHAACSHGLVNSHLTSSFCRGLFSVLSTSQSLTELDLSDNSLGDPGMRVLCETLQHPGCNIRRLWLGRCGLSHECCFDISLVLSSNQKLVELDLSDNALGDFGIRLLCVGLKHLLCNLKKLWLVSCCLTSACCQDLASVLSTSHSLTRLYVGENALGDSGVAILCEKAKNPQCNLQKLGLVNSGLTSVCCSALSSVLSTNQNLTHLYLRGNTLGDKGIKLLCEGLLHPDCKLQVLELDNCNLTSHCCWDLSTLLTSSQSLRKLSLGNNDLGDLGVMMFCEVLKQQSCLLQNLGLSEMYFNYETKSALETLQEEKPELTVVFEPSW

[6] = system: Rattus norvegicus; assay: Antiinflammatory activity against high fat diet fed-induced metaflammation Wistar rat model assessed as reduction in HFD-induced metabolic alterations by measuring increase in HDL cholesterol level in plasma at 20 mg/kg/day, ip administered for 4 weeks; type: functional, organism-based
In short: (§5)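 Rats fed HFD or SD for 12 weeks, dosed 20 mg/kg/day i.p. in saline/2% DMSO/5% Cremophor-EL during the final 28 days. Serum obtained after sacrifice by centrifuging blood at 2000 x g, 10 min, 4 °C. Glucose read by glucometer; total, HDL and LDL cholesterol and triglycerides measured with commercial kits. n=6–7 per group.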

[7] = system: Rattus norvegicus; assay: (§6) Cardioprotective activity against ischemia/reperfusion-induced myocardial injury and high diet fed obese Wistar rat model assessed as decrease in LDH activity in coronary effluents at 20 mg/kg/day, ip administered for 4 weeks followed by excised heart exposed to global ischemia for 30 mins and reperfusion for 120 mins and measured during first 10 mins of reperfusion by spectrophotometric analysis; type: functional, organism-based
In short: (§7)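 HFD or SD rats, dosed 20 mg/kg/day i.p. for the final 28 days, anaesthetised with ethyl carbamate (2 g/kg i.p.). Hearts Langendorff-perfused with Krebs–Henseleit buffer (pH 7.4, 37 °C, 12 ml/min); 40 min stabilization, 30 min global no-flow ischemia, 120 min reperfusion. Coronary effluent collected on ice before ischemia and at 10, 20, 30 min reperfusion; LDH activity by McQueen method. n=6–7.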

[8] = system: Rattus norvegicus; assay: as §6, with “standard” for “high”, “fed” for “fed obese”; type: functional, organism-based; in short: as §7
[9] = system: Rattus norvegicus; assay: as §6, with “30” for “10”; type: functional, organism-based; in short: as §7
[10] = system: Rattus norvegicus; assay: as §1, with “high” for “standard”, “fed obese” for “fed”, “70+/-1%)” for “62+/-2%)”; type: functional; settings: 672 h; in short: as §2
[11] = Effect on glyco-metabolic profile in standard diet fed Wistar rat assessed as effect on total cholesterol level in plasma at 20 mg/kg/day, ip administered for 4 weeks; type: toxicity, organism-based; settings: in vivo, 672 h; in short: as §5
[12] = Drug metabolism in PBS assessed as half time for compound hydrolysis to 2-(5-(2-Chlorobenzyl)-2-oxo-1,3,4-oxadiazol-3(2H)-yl)acetic acid at 100 uM at pH 7.4 by RP-HPLC analysis; type: ADME
In short: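 Compound added from 10 mM DMSO stock to 50 mM PBS, pH 7.4, 37 °C. Sampled over 48 h and quantified by RP-HPLC (phenyl column, 226/254 nm) against external standards of ester and acid.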

[13] = system: Rattus norvegicus; assay: Antiinflammatory activity against high fat diet fed-induced metaflammation Wistar rat model assessed as reduction in HFD-induced anthropometric alterations by measuring reduction in body weight gain at 20 mg/kg/day, ip administered for 4 weeks; type: functional, organism-based; in short: as §4
[14] = Effect on Gal-3 level in standard diet fed Wistar rat plasma at 20 mg/kg/day, ip administered for 4 weeks; type: toxicity, organism-based; settings: in vivo, 672 h; in short: as §3
[15] = Effect on left ventricular end diastolic pressure in standard diet fed Wistar rat model at 20 mg/kg/day, ip administered for 4 weeks (reference value: 3+/-1 mm Hg); type: toxicity, organism-based; settings: in vivo, 672 h
[16] = Effect on BNP level in standard diet fed Wistar rat plasma at 20 mg/kg/day, ip administered for 4 weeks; type: toxicity, organism-based; settings: in vivo, 672 h; in short: as §3
[17] = system: Rattus norvegicus; assay: Cardioprotective activity against high fat diet fed-induced metaflammation Wistar rat model assessed as reduction in myocardial damage by measuring reduction in plasma LDH level at 20 mg/kg/day, ip administered for 4 weeks; type: functional, organism-based
[18] = system: Rattus norvegicus; assay: as §6, with “standard” for “high”, “fed” for “fed obese”, “20” for “10”; type: functional, organism-based; in short: as §7
[19] = system: Rattus norvegicus; assay: Antiinflammatory activity against high fat diet fed-induced metaflammation Wistar rat model assessed as reduction in HFD-induced metabolic alterations by measuring reduction in plasma glucose level at 20 mg/kg/day, ip administered for 4 weeks by glucometer analysis; type: functional, organism-based; in short: as §5
[20] = Drug metabolism in human THP-1 cells assessed as half time for compound hydrolysis to 2-(5-(2-Chlorobenzyl)-2-oxo-1,3,4-oxadiazol-3(2H)-yl)acetic acid at 100 uM by RP-HPLC analysis; type: ADME, cell-based
In short: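 PMA-differentiated THP-1 cells lysed in RIPA buffer. Compound added to lysate at 100 μM final (from 10 mM DMSO stock) at 37 °C. Aliquots at intervals deproteinized with CH3CN/0.1% TFA and quantified by RP-HPLC against standards. Pseudo-first-order t1/2 from exponential decay fit; three experiments.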

- half-life at 100 µM [2]: 4 h
- IC50 [5]: 16.6 µM
- half-life at 100 µM [12]: > 48 h
- half-life at 100 µM [20]: 1.08 h
Structure (SMILES): CCOC(=O)Cn1nc(Cc2ccccc2Cl)oc1=O
- infarct size in vivo at 20 mg/kg/day [1]: ~53%
- Activity [3]: Active
- Activity [4]: Active
- Activity [6]: Active
- Activity [7]: Active
- Activity [8]: Active
- Activity [9]: Active
- infarct size in vivo at 20 mg/kg/day [10]: ~61%
- Activity [11]: Non-Toxic
- Activity [13]: inactive
- Activity [14]: Non-Toxic
- Activity [15]: 3 mmHg
- Activity [16]: Non-Toxic
- Activity [17]: Active
- Activity [18]: Active
- Activity [19]: Active
